Values joined by “and” are separate entries in the source; they are usually repeats but may differ in a detail not shown here. Equal values may be shown once. Where a name gives a salt, the structure may show the parent alone. Read-outs that look alike come from different tables or passages of the source.
Experiments:
MCF-7 xenografts [1] = assay: Ex vivo dye biodistribution analysis by NIRF of harvested tumors and organs; type: in vivo, mice; settings: day 2 of injection
In short: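 Ovariectomized female athymic mice carried mammary fat-pad MCF-7 xenografts (5 million cells in Matrigel, estradiol:cholesterol 1:3 implants), grown to about 150 mm3. A separate cohort received 17 nmol dye i.p. After IVIS imaging, mice were killed by ketamine/xylazine overdose at each time point. Tumor, muscle, liver, lung, heart, kidneys and skin were rinsed, dried and IVIS-imaged; organ ROIs were normalized to tumor volume.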

MCF-7 xenografts [2] = assay: In vivo NIRF imaging of tumor uptake in nude mice bearing MCF-7 xenografts; settings: for retention of fluorescence in tumors: two days after injection
In short: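 Nude mice with estradiol-supported MCF-7 mammary fat-pad xenografts (about 150 mm3) received 17 nmol dye i.p. (n = 3). They were imaged under 2% isoflurane at serial time points up to 8 days on IVIS (Ex 740/Em 820 nm, auto exposure, F-stop 2). Tumor ROI radiance (p/s/cm2/sr) was background-subtracted using another body region and normalized to tumor volume.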

[3] = Partition coefficient in n-octanol and water, measured by NIR fluorescence; type: physicochemical; settings: octanol–water partitioning measured with NIRF
In short: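 Compound (5 nmol) was shaken 10 min in 0.6 mL n-octanol plus 0.6 mL water (final 4.15 μM, within the linear fluorescence range), then centrifuged at 10,000 rpm for 5 min. Triplicate 100 μL aliquots of each layer were imaged on IVIS (Ex/Em 745/820 nm) as ROI average radiance. log P = log(octanol/water intensity), corrected by a per-probe solvent factor; mean and SD reported.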

[4] = Cell viability / growth inhibition in benign breast epithelial cells; type: cell-based; settings: human, MCF-10A cells (benign breast epithelial cells)
LTED cells = assay: Cell viability / growth inhibition by cell number count; type: cell-based, human
In short: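 LTED cells (MCF-7-derived, phenol red-free medium, charcoal-dextran stripped FBS) seeded at 60,000/well in 6-well plates and grown 2 days at 37 °C. They were then exposed to test compound for 2–5 days with 0.1% final ethanol or DMSO vehicle. Cells were saline-rinsed, nuclei released with HEPES–MgCl2 and ZAP (ethylhexadecyldimethylammonium bromide/acetic acid) and Coulter-counted. Three independent repeats, normalized to 100% viability; dose–response curves gave IC50.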

Row | fluorescence intensity in tumor tissue compared to muscle (MCF-7 xenografts [1]) | time of peak uptake (NIRF) (MCF-7 xenografts [2]; 17 nmol/mouse) | fluorescence intensity disappeared (MCF-7 xenografts [2]; 8 days after injection) | retention of fluorescence in tumors (MCF-7 xenografts [2]; 17 nmol/mouse) | log P [3] | SMILES | viability at 2 days, 50 µM [4] | IC50 (LTED cells; Homo sapiens, read-out: IC50 (cell growth inhibition), LTED cells) | IC50 (LTED cells; read-out: IC50 (cell growth inhibition), LTED cells) | inhibition of cells (LTED cells; up to 75 μM)
1 | 8.6 fold | about 30 h | 80% | retained in the tumors | 0.49 | CC1(C)C(=CC=C2CCCC(C=CC3=[N+](CCCCS(=O)(=O)[O-])c4ccccc4C3(C)C)=C2Cl)N(CCCCCC(=O)O)c2ccccc21 [Compound 5, 3H-Indolium, 2-[2-[3-[2-[1-(5-Carboxypentyl)-1,3-dihydro-3,3-dimethyl-2H-indol-2-ylidene]ethylidene]-2-chloro-1-cyclohexen-1-yl]ethenyl]-3,3-dimethyl-1-(4-sulfobutyl) Inner Salt] | – | – | – | –
2 | 6.3 fold | – | – | retained in the tumors | −1.13 | CC1(C)C(/C=C/C2=C(Cl)C(=C\C=C3/N(CCCS(=O)(=O)[O-])c4ccccc4C3(C)C)/CCC2)=[N+](CCCS(=O)(=O)[O-])c2ccccc21.[Na+] [Compound 6, 3H-indolium, 2-[2-[2-chloro-3-[[1,3-dihydro-3,3-dimethyl-1-(3-sulfopropyl)-2H-indol-2-ylidene]ethylidene]-1-cyclohexen-1-yl]ethenyl]-3,3-dimethyl-1-(3-sulfopropyl)-, inner salt, sodium salt] | – | – | – | –
3 | 4.5 fold | – | – | retained in the tumors | 1.35 | CC1(C)C(/C=C/C2=C(Cl)C(=C/C=C3\N(CCCCCC(=O)O)c4ccccc4C3(C)C)/CCC2)=[N+](CCCCCC(=O)O)c2ccccc21 [Compound 7] | – | – | – | –
4 | – | – | – | – | – | CC(C)=CCC/C(C)=C/CC/C(C)=C/CSc1ccccc1C(=O)O [FTS, S-trans-trans-farnesylthiosalicylic acid] | ~100% | ~51.3 µM | ~51.8 µM and < 50 µM | 70–75%

Reference: publication PMC5815365 (Molecular pharmaceutics, 2016)
